Measured values from ChEMBL document CHEMBL1146199, “Daptomycin susceptibility of unusual gram-positive bacteria: comparison of results obtained by the Etest and the broth microdilution method” (2007).
Values after ≈ are worked out from the molar mass of the structure shown.

Key:
Assay type in all cases: functional
[1] = test system: Pediococcus; test: Antimicrobial activity against Pediococcus spp. by broth microdilution method
Procedure, shortened: (§1)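 MIC by CLSI broth microdilution in Mueller-Hinton broth. Daptomycin testing used broth supplemented with calcium at physiological level (50 μg/ml). Vancomycin and linezolid were tested from standard powders. Control strains were S. aureus ATCC 29213 and Enterococcus faecalis 29212.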

[2] = test system: Nocardia asteroides; test: Antimicrobial activity against Nocardia asteroides by broth microdilution method; procedure, shortened: as §1
[3] = test system: Nocardia brasiliensis; test: Antimicrobial activity against Nocardis brasiliensis by broth microdilution method; procedure, shortened: as §1
[4] = test system: Leuconostoc; test: Antimicrobial activity against Leuconostoc spp. by broth microdilution method; procedure, shortened: as §1
[5] = test system: Rhodococcus sp.; test: Antimicrobial activity against Rhodococcus spp. by broth microdilution method; settings: Rhodococcus sp. (in: high G+C Gram-positive bacteria); procedure, shortened: as §1
[6] = test system: Nocardia sp.; test: Antimicrobial activity against Nocardia spp. by broth microdilution method; procedure, shortened: as §1
[7] = test system: Listeria monocytogenes; test: Antimicrobial activity against Listeria monocytogenes by broth microdilution method; procedure, shortened: as §1
[8] = test system: Nocardia asteroides; test: Antimicrobial activity against Nocardia asteroids by Etest
Procedure, shortened: (§2)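 Daptomycin MIC read from an Etest strip carrying a daptomycin-plus-calcium gradient, run per manufacturer's instructions. Each isolate was compared with its broth microdilution MIC (Mueller-Hinton broth, 50 μg/ml calcium). Agreement was defined as within 1 twofold dilution. Mean log2 difference was tested by one-sample t test.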

[9] = test system: Nocardia brasiliensis; test: Antimicrobial activity against Nocardis brasiliensis by Etest; procedure, shortened: as §2
[10] = test system: Rhodococcus sp.; test: Antimicrobial activity against Rhodococcus spp. by Etest; settings: Rhodococcus sp. (in: high G+C Gram-positive bacteria); procedure, shortened: as §2
[11] = test system: Listeria monocytogenes; test: Antimicrobial activity against Listeria monocytogenes by Etest; procedure, shortened: as §2
[12] = test system: Nocardia sp.; test: Antimicrobial activity against Nocardia spp. by Etest; procedure, shortened: as §2
[13] = test system: Pediococcus; test: Antimicrobial activity against Pediococcus spp. by Etest; procedure, shortened: as §2
[14] = test system: Leuconostoc; test: Antimicrobial activity against Leuconostac spp. by Etest; procedure, shortened: as §2

Work on `CC(=O)NC[C@H]1CN(c2ccc(N3CCOCC3)c(F)c2)C(=O)O1` [LINEZOLID] yielded an MIC50 [1] of 2 µg/mL (≈ 5.93 µM), an MIC90 [1] of 4 µg/mL (≈ 11.9 µM) and an MIC50 [2] of 4 µg/mL (≈ 11.9 µM). The MIC90 [2] was 4 µg/mL (≈ 11.9 µM), the MIC50 [3] was 8 µg/mL (≈ 23.7 µM) and the MIC90 [3] was 8 µg/mL (≈ 23.7 µM). For the same compound, the MIC50 [4] was 4 µg/mL (≈ 11.9 µM), the MIC90 [4] was 4 µg/mL (≈ 11.9 µM) and the MIC50 [5] was 1 µg/mL (≈ 2.96 µM). For the same compound, the MIC90 [5] was 2 µg/mL (≈ 5.93 µM), the MIC50 [6] was 4 µg/mL (≈ 11.9 µM) and the MIC90 [6] was 4 µg/mL (≈ 11.9 µM). It also gave an MIC50 [7] of 2 µg/mL (≈ 5.93 µM) and an MIC90 [7] of 2 µg/mL (≈ 5.93 µM).

For `CCCCCCCCCC(=O)N[C@@H](Cc1c[nH]c2ccccc12)C(=O)N[C@H](CC(N)=O)C(=O)N[C@@H](CC(=O)O)C(=O)N[C@@H]1C(=O)NCC(=O)N[C@@H](CCCN)C(=O)N[C@@H](CC(=O)O)C(=O)N[C@H](C)C(=O)N[C@@H](CC(=O)O)C(=O)NCC(=O)N[C@H](CO)C(=O)N[C@@H]([C@H](C)CC(=O)O)C(=O)N[C@@H](CC(=O)c2ccccc2N)C(=O)O[C@@H]1C`, the MIC50 [8] was over 256 µg/mL, the MIC90 [8] was over 256 µg/mL and the MIC50 [1] was 0.25 µg/mL (≈ 0.154 µM). For the same compound, the MIC90 [1] was 0.5 µg/mL (≈ 0.309 µM), the MIC50 [2] was over 64 µg/mL and the MIC90 [2] was over 64 µg/mL. It also gave an MIC50 [3] of over 64 µg/mL, an MIC90 [3] of over 64 µg/mL and an MIC50 [4] of 0.12 µg/mL (≈ 0.074 µM). For the same compound, the MIC90 [4] was 0.25 µg/mL (≈ 0.154 µM), the MIC50 [9] was over 256 µg/mL and the MIC90 [9] was over 256 µg/mL. For the same compound, the MIC50 [10] was 96 µg/mL (≈ 59.2 µM), the MIC90 [10] was over 256 µg/mL and the MIC50 [5] was over 64 µg/mL. It also gave an MIC90 [5] of over 64 µg/mL, an MIC50 [11] of 3 µg/mL (≈ 1.85 µM) and an MIC90 [11] of 4 µg/mL (≈ 2.47 µM). It also gave an MIC50 [12] of over 256 µg/mL, an MIC90 [12] of over 256 µg/mL and an MIC50 [6] of over 64 µg/mL. The MIC90 [6] was over 64 µg/mL, the MIC50 [13] was 0.25 µg/mL (≈ 0.154 µM) and the MIC90 [13] was 0.5 µg/mL (≈ 0.309 µM). For the same compound, the MIC50 [7] was 4 µg/mL (≈ 2.47 µM), the MIC90 [7] was 4 µg/mL (≈ 2.47 µM) and the MIC50 [14] was 0.25 µg/mL (≈ 0.154 µM). The MIC90 [14] was 0.5 µg/mL (≈ 0.309 µM).

`CN[C@H](CC(C)C)C(=O)N[C@H]1C(=O)N[C@@H](CC(N)=O)C(=O)N[C@H]2C(=O)N[C@H]3C(=O)N[C@H](C(=O)N[C@H](C(=O)O)c4cc(O)cc(O)c4-c4cc3ccc4O)[C@H](O)c3ccc(c(Cl)c3)Oc3cc2cc(c3O[C@@H]2O[C@H](CO)[C@@H](O)[C@H](O)[C@H]2O[C@H]2C[C@](C)(N)[C@H](O)[C@H](C)O2)Oc2ccc(cc2Cl)[C@H]1O` [VANCOMYCIN] gave an MIC50 [1] of over 64 µg/mL, an MIC90 [1] of over 64 µg/mL and an MIC50 [2] of over 64 µg/mL. For the same compound, the MIC90 [2] was over 64 µg/mL, the MIC50 [3] was over 64 µg/mL and the MIC90 [3] was over 64 µg/mL. The MIC50 [4] was over 64 µg/mL, the MIC90 [4] was over 64 µg/mL and the MIC50 [5] was 1 µg/mL (≈ 0.69 µM). The MIC90 [5] was over 64 µg/mL, the MIC50 [6] was over 64 µg/mL and the MIC90 [6] was over 64 µg/mL. The MIC50 [7] was 1 µg/mL (≈ 0.69 µM) and the MIC90 [7] was 1 µg/mL (≈ 0.69 µM).
